The source made the active and inactive calls. The calls are words filed in the database; no cut-off is given here.
Experiments:
Plasmodium berghei [1] = test: Antiplasmodial activity against Plasmodium berghei liver stage form transfected in human Huh-7 cells assessed as cell viability after 48 hrs by luciferase reporter gene assay; format: functional, organism-based; conditions: Huh-7, 48 h
[2] = Inhibition of beta-hematin formation at 0.1 to 1 mM after 48 hrs relative to control; format: functional
Procedure, shortened: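 Compounds in DMSO, 0.1−1 mM, added in triplicate to hemin chloride in DMSO (5.2 mg/mL). Formation started with 0.2 M acetate buffer pH 4.4, then 37 °C for 48 h. After centrifugation, pellet washed four times with DMSO and dissolved in 0.2 M NaOH, diluted 1:6 in 0.1 M NaOH, absorbance at 405 nm. Water and DMSO as negative controls.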

Plasmodium falciparum [3] = test: Antiplasmodial activity against CQ-resistant Plasmodium falciparum 3D7 blood stage form after 48 hrs by FACSort cytometry; format: functional, organism-based; conditions: 3D7, 48 h
Plasmodium falciparum [4] = test: Antiplasmodial activity against CQ-resistant Plasmodium falciparum W2 blood stage form after 48 hrs by FACSort cytometry; format: functional, organism-based; conditions: W2, 48 h
Huh-7 = test: Cytotoxicity against human HuH7 cells assessed as cell viability by AlamarBlue assay; format: cell-based
Procedure, shortened: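 Huh-7 human hepatoma cells grown in RPMI 1640 with 10% FCS, nonessential amino acids, glutamine and 10 mM HEPES pH 7, 37 °C, 5% CO2; 1.2 × 10^4 cells/well seeded the day before. Compound added ~1 h before P. berghei sporozoite infection and renewed at 24 h. Viability read by AlamarBlue per manufacturer's protocol at 48 h post-infection.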

Mus musculus [5] = test: Toxicity in Plasmodium berghei infected Swiss Webster mouse at 100 mg/kg, ip bid administered for 4 days by Giemsa staining method; format: organism-based; design: dose 100 mg/kg, route intraperitoneal; conditions: in vivo, 96 h
Procedure, shortened: (§1)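 Female Swiss Webster mice (n = 5) infected ip with 10^6 P. berghei-infected erythrocytes. Treatment began 2 h later: ip 10, 30 or 100 mg/kg twice daily for 4 days. Chloroquine control at 3, 10 and 30 mg/kg ip twice daily. Daily checks for toxicity and for parasitemia on Giemsa-stained blood smears; survival followed over time.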

Plasmodium berghei [6] = test: Antimalarial activity against Plasmodium berghei infected in Swiss Webster mouse assessed as increase in survival time at 10 mg/kg, ip bid administered for 4 days by Giemsa staining method relative to untreated control; format: functional
Procedure, shortened: (§2)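 Female Swiss Webster mice (n = 5) infected ip with 10^6 P. berghei-infected erythrocytes. Dosing began 2 h later by ip injection twice daily for 4 days; chloroquine control at 3, 10, 30 mg/kg ip twice daily. Mice checked daily for toxicity and parasitemia (Giemsa-stained blood smears). Survival after treatment start compared with untreated controls.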

Plasmodium berghei [7] = test: Antimalarial activity against Plasmodium berghei infected in Swiss Webster mouse assessed as increase in survival time at 30 mg/kg, ip bid administered for 4 days by Giemsa staining method relative to untreated control; format: functional; procedure, shortened: as §2
Mus musculus [8] = test: Toxicity in Plasmodium berghei infected Swiss Webster mouse at 10 to 100 mg/kg, ip bid administered for 4 days by Giemsa staining method; format: organism-based; design: dose 10-100 mg/kg, route intraperitoneal; conditions: in vivo, 96 h; procedure, shortened: as §1
Plasmodium berghei [9] = test: Antimalarial activity against Plasmodium berghei infected in Swiss Webster mouse assessed as increase in survival time at 100 mg/kg, ip bid administered for 4 days by Giemsa staining method relative to untreated control; format: functional; conditions: route intraperitoneal; procedure, shortened: as §2

Work on `CCN(CC)CCCC(C)Nc1ccnc2cc(Cl)ccc12` (stereo not drawn) [CHLOROQUINE] yielded an IC50 (Plasmodium berghei [1]) of 15900 nM and an inhibition [2] of over 75%.
In the case of `O=C(/C=C/c1ccc(F)cc1)NCCCCNc1ccnc2cc(Cl)ccc12`, the IC50 (Plasmodium berghei [1]) is reported as 1420 nM, the IC50 (Plasmodium falciparum [3]) is reported as 39.9 nM and the IC50 (Plasmodium falciparum [4]) is reported as 19.7 nM. The inhibition [2] was 50%.
`O=C(/C=C/c1ccc(F)cc1)NCCCNc1ccnc2cc(Cl)ccc12` showed an IC50 (Plasmodium falciparum [3]) of 47.7 nM and an IC50 (Plasmodium falciparum [4]) of 46.7 nM.
`C[C@@H]1CC[C@H]2[C@@H](C)C(=O)O[C@@H]3O[C@@]4(C)CC[C@@H]1[C@]32OO4` [ARTEMISININ] gave an IC50 (Plasmodium falciparum [3]) of 23.5 nM, an IC50 (Plasmodium falciparum [4]) of 9.5 nM and an inhibition [2] of under 50%.
With `CC(C)c1ccc(/C=C/C(=O)NCCCNc2ccnc3cc(Cl)ccc23)cc1` the IC50 (Plasmodium falciparum [3]) was 50.3 nM and the IC50 (Plasmodium falciparum [4]) was 38 nM.
For `Nc1ccc(/C=C/C(=O)NCCCCNc2ccnc3cc(Cl)ccc23)cc1`, the IC50 (Plasmodium falciparum [3]) was 78.1 nM and the IC50 (Plasmodium falciparum [4]) was 58.8 nM.
Compound `O=C(/C=C/c1ccc([N+](=O)[O-])cc1)NCCCNc1ccnc2cc(Cl)ccc12` has an IC50 (Plasmodium falciparum [3]) of 52.5 nM, an IC50 (Plasmodium falciparum [4]) of 23.7 nM and an inhibition [2] of 50%.
In the case of `O=C(/C=C/c1ccccc1[N+](=O)[O-])NCCCCNc1ccnc2cc(Cl)ccc12`, the IC50 (Plasmodium berghei [1]) is reported as 1090 nM, the IC50 (Plasmodium falciparum [3]) is reported as 56.9 nM and the IC50 (Plasmodium falciparum [4]) is reported as 38.3 nM. It also gave an inhibition [2] of 50%.
In the case of `O=C(/C=C/c1cccc(F)c1)NCCCCNc1ccnc2cc(Cl)ccc12`, the IC50 (Plasmodium berghei [1]) is reported as 1130 nM, the IC50 (Plasmodium falciparum [3]) is reported as 50.9 nM and the IC50 (Plasmodium falciparum [4]) is reported as 34.1 nM. It also gave an inhibition [2] of 50%.
`O=C(/C=C/c1ccccc1)NCCCNc1ccnc2cc(Cl)ccc12` showed an IC50 (Plasmodium falciparum [3]) of 141 nM and an IC50 (Plasmodium falciparum [4]) of 74.8 nM.
`O=C(/C=C/c1ccccc1[N+](=O)[O-])NCCCNc1ccnc2cc(Cl)ccc12` gave an IC50 (Plasmodium falciparum [3]) of 64.2 nM, an IC50 (Plasmodium falciparum [4]) of 52.1 nM and an inhibition [2] of 50%.
For `COc1ccc(/C=C/C(=O)NCCCC(C)Nc2cc(OC)cc3cccnc23)cc1` (stereo not drawn), the IC50 (Plasmodium berghei [1]) was 2350 nM and the IC50 (Plasmodium falciparum [4]) was over 10000 nM.
`COc1ccc(/C=C/C(=O)NCCCCNc2ccncc2)cc1` showed an IC50 (Plasmodium berghei [1]) of over 10000 nM and an IC50 (Plasmodium falciparum [4]) of over 10000 nM.
`O=C(/C=C/c1ccc(Cl)cc1)NCCCCCNc1ccnc2cc(Cl)ccc12` gave an IC50 (Plasmodium berghei [1]) of 1620 nM and an IC50 (Plasmodium falciparum [4]) of 25.1 nM.
Work on `Cc1ccc(/C=C/C(=O)NCCCCNc2ccnc3cc(Cl)ccc23)cc1` yielded an IC50 (Plasmodium berghei [1]) of 2360 nM, an IC50 (Plasmodium falciparum [3]) of 24.2 nM and an IC50 (Plasmodium falciparum [4]) of 16.9 nM.
For `O=C(/C=C/c1ccc([N+](=O)[O-])cc1)NCCCCNc1ccnc2cc(Cl)ccc12`, the IC50 (Plasmodium falciparum [3]) was 48.9 nM, the IC50 (Plasmodium falciparum [4]) was 23.5 nM and the inhibition [2] was over 75%.
Compound `CC(C)c1ccc(/C=C/C(=O)NCCCCN2CCOCC2)cc1` has an IC50 (Plasmodium berghei [1]) of over 10000 nM and an IC50 (Plasmodium falciparum [4]) of over 10000 nM.
`O=C(/C=C/c1ccc(Br)cc1)NCCCNc1ccnc2cc(Cl)ccc12` gave an IC50 (Plasmodium falciparum [3]) of 50 nM and an IC50 (Plasmodium falciparum [4]) of 38.2 nM.
Work on `Cc1ccc(/C=C/C(=O)NCCCNc2ccnc3cc(Cl)ccc23)cc1` yielded an IC50 (Plasmodium falciparum [3]) of 55.9 nM and an IC50 (Plasmodium falciparum [4]) of 47.4 nM.
For `COc1ccc(/C=C/C(=O)NCCCCNc2ccnc3cc(Cl)ccc23)cc1OC`, the Activity (Huh-7) was “Non-toxic”, the IC50 (Plasmodium berghei [1]) was 4050 nM and the IC50 (Plasmodium falciparum [4]) was 111 nM.
In the case of `CC(C)c1ccc(/C=C/C(=O)NCCCCNc2ccnc3ccccc23)cc1`, the IC50 (Plasmodium falciparum [4]) is reported as 115 nM.
Compound `O=C(/C=C/c1cccc(F)c1)NCCCNc1ccnc2cc(Cl)ccc12` has an IC50 (Plasmodium falciparum [3]) of 138 nM and an IC50 (Plasmodium falciparum [4]) of 73.3 nM.
`O=C(/C=C/c1cccc([N+](=O)[O-])c1)NCCCNc1ccnc2cc(Cl)ccc12` showed an IC50 (Plasmodium falciparum [3]) of 52.7 nM, an IC50 (Plasmodium falciparum [4]) of 50.3 nM and an inhibition [2] of 50%.
`COc1ccc(/C=C/C(=O)NCCCCCNc2ccnc3cc(Cl)ccc23)cc1` showed an IC50 (Plasmodium berghei [1]) of 2270 nM and an IC50 (Plasmodium falciparum [4]) of 50.3 nM.
For `CC(C)c1ccc(/C=C/C(=O)NCCCCCNc2ccnc3cc(Cl)ccc23)cc1`, the IC50 (Plasmodium falciparum [4]) was 31.5 nM and the inhibition [2] was 50%.
With `O=C(/C=C/c1ccc(Cl)cc1)NCCCCNc1ccnc2cc(Cl)ccc12` the Activity (Mus musculus [5]) was “Toxic”, the Survival (Plasmodium berghei [6]; route intraperitoneal) was 2 days and the Survival (Plasmodium berghei [7]; route intraperitoneal) was 2 days. It also gave an IC50 (Plasmodium berghei [1]) of 1440 nM, an IC50 (Plasmodium falciparum [3]) of 26.2 nM and an IC50 (Plasmodium falciparum [4]) of 11.6 nM. The inhibition [2] was 50%.
Compound `O=C(/C=C/c1ccc(Cl)cc1)NCCCNc1ccnc2cc(Cl)ccc12` has an IC50 (Plasmodium falciparum [3]) of 46.5 nM, an IC50 (Plasmodium falciparum [4]) of 41.6 nM and an inhibition [2] of 50%.
Work on `O=C(/C=C/c1ccccc1)NCCCCNc1ccnc2cc(Cl)ccc12` yielded an IC50 (Plasmodium berghei [1]) of 1060 nM, an IC50 (Plasmodium falciparum [3]) of 62.9 nM and an IC50 (Plasmodium falciparum [4]) of 46.6 nM.
`COc1ccc(/C=C/C(=O)NCCCNc2ccnc3cc(Cl)ccc23)cc1` showed an IC50 (Plasmodium berghei [1]) of 4020 nM, an IC50 (Plasmodium falciparum [3]) of 49.5 nM and an IC50 (Plasmodium falciparum [4]) of 55.1 nM.
For `COc1ccc(/C=C/C(=O)NCCCCNc2ccnc3cc(Cl)ccc23)cc1`, the Activity (Mus musculus [8]) was “Non-toxic”, the Survival (Plasmodium berghei [9]) was 2 days and the Activity (Plasmodium berghei [6]) was “inactive”. For the same compound, the Activity (Plasmodium berghei [7]) was “inactive”, the Activity (Huh-7) was “Non-toxic” and the IC50 (Plasmodium berghei [1]) was 2860 nM. For the same compound, the IC50 (Plasmodium falciparum [3]) was 30.6 nM, the IC50 (Plasmodium falciparum [4]) was 20 nM and the inhibition [2] was 50%.
Work on `COc1cc(NC(C)CCCN)c2ncccc2c1` (stereo not drawn) [PRIMAQUINE] yielded an IC50 (Plasmodium berghei [1]) of 7500 nM.
For `CC(C)c1ccc(/C=C/C(=O)NCCCCNc2ccnc3cc(Cl)ccc23)cc1`, the Activity (Mus musculus [5]) was “Toxic”, the Activity (Plasmodium berghei [6]) was “inactive” and the Activity (Plasmodium berghei [7]) was “inactive”. The IC50 (Plasmodium berghei [1]) was 2500 nM, the IC50 (Plasmodium falciparum [3]) was 15.6 nM and the IC50 (Plasmodium falciparum [4]) was 11 nM. It also gave an inhibition [2] of 50%.
Compound `COc1ccc(/C=C/C(=O)OCCCCNc2ccnc3cc(Cl)ccc23)cc1` has an IC50 (Plasmodium berghei [1]) of 6470 nM, an IC50 (Plasmodium falciparum [4]) of 122 nM and an inhibition [2] of 50%.
For `O=C(/C=C/c1cccc([N+](=O)[O-])c1)NCCCCNc1ccnc2cc(Cl)ccc12`, the IC50 (Plasmodium falciparum [3]) was 42.1 nM and the IC50 (Plasmodium falciparum [4]) was 26.2 nM.
With `Nc1ccc(/C=C/C(=O)NCCCNc2ccnc3cc(Cl)ccc23)cc1` the IC50 (Plasmodium falciparum [3]) was 135 nM and the IC50 (Plasmodium falciparum [4]) was 79.8 nM.
`CN(C)c1ccc(/C=C/C(=O)NCCCCNc2ccnc3cc(Cl)ccc23)cc1` gave an IC50 (Plasmodium falciparum [4]) of 25.8 nM and an inhibition [2] of 50%.
For `O=C(/C=C/c1ccc(Br)cc1)NCCCCNc1ccnc2cc(Cl)ccc12`, the IC50 (Plasmodium berghei [1]) was 2280 nM, the IC50 (Plasmodium falciparum [3]) was 28.8 nM and the IC50 (Plasmodium falciparum [4]) was 18.2 nM. It also gave an inhibition [2] of over 75%.

Source: ChEMBL document CHEMBL2311413, “N-cinnamoylated chloroquine analogues as dual-stage antimalarial leads” (J Med Chem, 2013)
